Laboratory results reported in ChEMBL document CHEMBL5674885, “HIV-1 Vpr counteracts HLTF-mediated restriction of HIV-1 infection in T cells” (Proc Natl Acad Sci U S A, 2019).
Activity calls are given as the source filed them. The rule behind the calls is not given here.

Tests used:
[1] = target: T1, Aberrant vpr protein (Human immunodeficiency virus 1) (UniProt Q77YF9); assay: Modulation of HIV-1 Vpr-dependent enhancement of HIV-1 replication in human CEM.SS T cells assessed as effect on percentages of cell-associated HIV-1 DNA at 1 nM added starting 12 hrs before HIV-1 infection until 7 dpi; type: cell-based; details: time 7.0 day
T1 sequence (whole entry): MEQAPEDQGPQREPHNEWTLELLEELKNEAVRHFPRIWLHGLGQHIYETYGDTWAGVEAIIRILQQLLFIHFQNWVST
Procedure, shortened: (§1)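 CEM.SS cells held in drug from ~12 h before infection to 7 dpi, infected (1×10⁵ cells) with a DNase-treated, qPCR-normalized 1:1 mix of NL4-3 reporters HIV-1.mRFP.vpr.wt and HIV-1.RFP.vpr.Q8*, combined moi 0.006–0.02. Density was reset on 3 and 5 dpi, and only cultures with <5% RFP⁺ cells at 7 dpi were kept. Share of each virus DNA at 7 dpi came from SYBR qPCR of RFP/mRFP amplicons against plasmid standards; three biological replicates.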

[2] = Cytotoxicity in human CEM.SS T cells assessed as cell viability level at 1 nM; type: toxicity, cell-based; details: time 7 day, read-out: Activity
[3] = target: T1, Aberrant vpr protein (Human immunodeficiency virus 1); assay: Modulation of HIV-1 Vpr-dependent enhancement of HIV-1 replication in human CEM.SS T cells assessed as effect on percentages of cell-associated HIV-1 DNA at 2 uM added starting 12 hrs before HIV-1 infection until 7 dpi; type: cell-based; details: time 7.0 day; procedure, shortened: as §1
[4] = Cytotoxicity in human CEM.SS T cells assessed as cell viability level at 2 uM; type: toxicity, cell-based; details: time 7 day, read-out: Activity
[5] = target: T1, Aberrant vpr protein (Human immunodeficiency virus 1); assay: Modulation of HIV-1 Vpr-dependent enhancement of HIV-1 replication in human CEM.SS T cells assessed as effect on percentages of cell-associated HIV-1 DNA at 10 uM added starting 12 hrs before HIV-1 infection until 7 dpi; type: cell-based; details: time 7.0 day; procedure, shortened: as §1
[6] = Cytotoxicity in human CEM.SS T cells assessed as cell viability level at 10 uM; type: toxicity, cell-based; details: time 7 day, read-out: Activity
[7] = target: T1, Aberrant vpr protein (Human immunodeficiency virus 1); assay: Modulation of HIV-1 Vpr-dependent enhancement of HIV-1 replication in human CEM.SS T cells assessed as effect on percentages of cell-associated HIV-1 DNA at 1 uM added starting 12 hrs before HIV-1 infection until 7 dpi; type: cell-based; details: time 7.0 day; procedure, shortened: as §1
[8] = Cytotoxicity in human CEM.SS T cells assessed as cell viability level at 1 uM; type: toxicity, cell-based; details: time 7 day, read-out: Activity
[9] = target: T1, Aberrant vpr protein (Human immunodeficiency virus 1); assay: Modulation of HIV-1 Vpr-dependent enhancement of HIV-1 replication in human CEM.SS T cells assessed as effect on percentages of cell-associated HIV-1 DNA at 0.67 uM added starting 12 hrs before HIV-1 infection until 7 dpi; type: cell-based; details: time 7.0 day; procedure, shortened: as §1
[10] = Cytotoxicity in human CEM.SS T cells assessed as cell viability level at 0.67 uM; type: toxicity, cell-based; details: time 7 day, read-out: Activity
[11] = target: T1, Aberrant vpr protein (Human immunodeficiency virus 1); assay: Modulation of HIV-1 Vpr-dependent enhancement of HIV-1 replication in human CEM.SS T cells assessed as effect on percentages of cell-associated HIV-1 DNA at 200 nM added starting 12 hrs before HIV-1 infection until 7 dpi; type: cell-based; details: time 7.0 day; procedure, shortened: as §1
[12] = Cytotoxicity in human CEM.SS T cells assessed as cell viability level at 200 nM; type: toxicity, cell-based; details: time 7 day, read-out: Activity
[13] = target: T1, Aberrant vpr protein (Human immunodeficiency virus 1); assay: Modulation of HIV-1 Vpr-dependent enhancement of HIV-1 replication in human CEM.SS T cells assessed as effect on percentages of cell-associated HIV-1 DNA at 3 uM added starting 12 hrs before HIV-1 infection until 7 dpi; type: cell-based; details: time 7.0 day; procedure, shortened: as §1
[14] = Cytotoxicity in human CEM.SS T cells assessed as cell viability level at 3 uM; type: toxicity, cell-based; details: time 7 day, read-out: Activity

CC(/C=C/C(=O)NO)=C\[C@@H](C)C(=O)c1ccc(N(C)C)cc1 [TRICHOSTATIN]
Activity [1]: inactive | viability at 168 h, 0.001 µM [2]: > 80%

CC(C)N(CCCNC(=O)Nc1ccc(C(C)(C)C)cc1)C[C@H]1O[C@@H](n2cc(Br)c3c(N)ncnc32)[C@H](O)[C@@H]1O
Activity [3]: inactive | viability at 168 h, 2 µM [4]: > 80%

NC(=O)C1CCCc2c1[nH]c1ccc(Cl)cc21 (centres undefined)
Activity [5]: inactive | viability at 168 h, 10 µM [6]: > 80%

COc1cc2c(NC3CCN(C(C)C)CC3)nc(C3CCCCC3)nc2cc1OCCCN1CCCC1
Activity [7]: inactive | viability at 168 h, 1 µM [8]: > 80%

CCCc1cc(C)[nH]c(=O)c1CNC(=O)c1cc(-c2ccnc(N3CCN(C)CC3)c2)cc2c1cnn2C(C)C
Activity [9]: inactive | viability at 168 h, 0.67 µM [10]: > 80%

O=C(CCCCCCC(=O)Nc1ccccc1)NO [VORINOSTAT]
Activity [11]: inactive | viability at 168 h, 0.2 µM [12]: > 80%

CC1=NN(c2ccc(C(=O)O)cc2)C(=O)/C1=C\c1ccc(-c2cc(C)c(C)cc2[N+](=O)[O-])o1
Activity [13]: inactive | viability at 168 h, 3 µM [14]: > 80%
